Experimental data as given in publication PMC3034256 (Chemistry & biology, 2011).
Where “and” joins values, the source holds several entries; their conditions need not be identical. Identical values can stand only once.

What was measured:
SHP1 = SHP1 (Homo sapiens, UniProt P29350); experiment: PTP-catalyzed pNPP hydrolysis, SHP1; format: biochemical
Outline: (§1)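 pNPP hydrolysis was run at 25 °C in 50 mM 3,3-dimethylglutarate, pH 7.0, 1 mM EDTA, ionic strength 0.15 M (NaCl). pNPP was fixed at each enzyme's experimentally determined Km, and reactions were started with enzyme. They were quenched with NaOH and corrected with no-enzyme controls. p-Nitrophenol was read at 405 nm. IC50 was fitted from AI/A0 = IC50/(IC50+[I]).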

PTPα = PTPα (Homo sapiens, UniProt P18433); experiment: PTP-catalyzed pNPP hydrolysis, PTPα; format: biochemical
Chain of PTPα (P18433 20-802): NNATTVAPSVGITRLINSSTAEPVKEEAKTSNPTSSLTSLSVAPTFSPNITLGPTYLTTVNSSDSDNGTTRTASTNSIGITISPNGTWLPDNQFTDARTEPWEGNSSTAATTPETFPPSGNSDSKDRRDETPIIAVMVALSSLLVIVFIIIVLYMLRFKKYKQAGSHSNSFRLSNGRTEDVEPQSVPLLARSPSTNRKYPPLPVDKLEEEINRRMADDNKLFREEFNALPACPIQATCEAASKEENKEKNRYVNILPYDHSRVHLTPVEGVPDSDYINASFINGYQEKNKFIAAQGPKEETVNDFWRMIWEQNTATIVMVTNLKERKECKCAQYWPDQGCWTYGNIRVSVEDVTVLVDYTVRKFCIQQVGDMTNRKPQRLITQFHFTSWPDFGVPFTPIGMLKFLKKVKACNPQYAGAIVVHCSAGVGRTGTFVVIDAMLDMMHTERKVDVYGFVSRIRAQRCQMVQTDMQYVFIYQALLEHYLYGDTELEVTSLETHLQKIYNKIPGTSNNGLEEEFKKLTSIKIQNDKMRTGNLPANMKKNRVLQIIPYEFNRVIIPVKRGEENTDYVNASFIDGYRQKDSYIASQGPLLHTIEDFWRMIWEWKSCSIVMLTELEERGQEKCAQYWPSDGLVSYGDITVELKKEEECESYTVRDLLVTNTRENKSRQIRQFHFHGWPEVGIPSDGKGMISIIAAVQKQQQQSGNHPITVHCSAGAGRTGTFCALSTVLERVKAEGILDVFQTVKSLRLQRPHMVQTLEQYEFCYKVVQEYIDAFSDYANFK
Outline: as §1

CD45 = biological target: T1, CD45 (Homo sapiens, UniProt P08575); experiment: PTP-catalyzed pNPP hydrolysis, CD45; format: biochemical
T1 sequence (P08575 26-1306): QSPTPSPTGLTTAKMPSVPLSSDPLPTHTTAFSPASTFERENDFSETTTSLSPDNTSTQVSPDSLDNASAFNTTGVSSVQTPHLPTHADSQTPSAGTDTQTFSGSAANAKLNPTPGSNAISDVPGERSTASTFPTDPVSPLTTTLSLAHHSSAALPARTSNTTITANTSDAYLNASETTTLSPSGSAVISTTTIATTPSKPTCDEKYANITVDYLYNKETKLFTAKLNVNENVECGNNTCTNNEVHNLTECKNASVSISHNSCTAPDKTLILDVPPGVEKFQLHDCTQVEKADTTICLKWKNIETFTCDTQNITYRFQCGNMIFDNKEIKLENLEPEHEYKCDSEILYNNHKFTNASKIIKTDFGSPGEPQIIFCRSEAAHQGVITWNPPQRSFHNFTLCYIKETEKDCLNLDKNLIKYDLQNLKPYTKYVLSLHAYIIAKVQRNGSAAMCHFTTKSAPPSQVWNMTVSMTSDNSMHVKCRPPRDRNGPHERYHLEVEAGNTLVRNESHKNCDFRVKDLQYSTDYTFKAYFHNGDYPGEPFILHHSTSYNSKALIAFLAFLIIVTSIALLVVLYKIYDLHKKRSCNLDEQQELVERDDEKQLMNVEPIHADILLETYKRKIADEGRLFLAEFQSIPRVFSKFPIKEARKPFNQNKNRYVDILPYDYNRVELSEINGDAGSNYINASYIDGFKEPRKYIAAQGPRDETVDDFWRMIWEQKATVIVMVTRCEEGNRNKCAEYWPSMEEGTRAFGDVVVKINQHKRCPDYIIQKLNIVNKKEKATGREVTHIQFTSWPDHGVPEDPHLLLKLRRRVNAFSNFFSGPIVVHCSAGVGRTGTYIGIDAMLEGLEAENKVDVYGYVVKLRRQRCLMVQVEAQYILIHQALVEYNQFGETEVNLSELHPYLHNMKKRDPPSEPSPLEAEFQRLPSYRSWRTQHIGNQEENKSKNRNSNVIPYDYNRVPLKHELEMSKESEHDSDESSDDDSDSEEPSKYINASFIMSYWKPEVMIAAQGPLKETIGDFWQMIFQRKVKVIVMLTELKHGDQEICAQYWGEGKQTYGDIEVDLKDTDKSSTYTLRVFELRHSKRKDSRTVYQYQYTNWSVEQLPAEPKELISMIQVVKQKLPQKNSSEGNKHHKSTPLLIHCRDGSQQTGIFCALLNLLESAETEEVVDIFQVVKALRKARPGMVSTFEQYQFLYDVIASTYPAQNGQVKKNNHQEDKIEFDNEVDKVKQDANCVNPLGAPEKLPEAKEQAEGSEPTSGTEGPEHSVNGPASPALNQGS
Outline: as §1

Jurkat T cells [1] = experiment: TCR-mediated tyrosine phosphorylation in Jurkat T cells; format: cell-based; details: 2 h pretreatment (2 µM; TTN 2–4 µM), 10 µg/mL anti-CD3
HePTP = biological target: T2, HePTP (Homo sapiens, UniProt P35236); experiment: PTP-catalyzed pNPP hydrolysis, HePTP; format: biochemical
T2 sequence (P35236 1-360): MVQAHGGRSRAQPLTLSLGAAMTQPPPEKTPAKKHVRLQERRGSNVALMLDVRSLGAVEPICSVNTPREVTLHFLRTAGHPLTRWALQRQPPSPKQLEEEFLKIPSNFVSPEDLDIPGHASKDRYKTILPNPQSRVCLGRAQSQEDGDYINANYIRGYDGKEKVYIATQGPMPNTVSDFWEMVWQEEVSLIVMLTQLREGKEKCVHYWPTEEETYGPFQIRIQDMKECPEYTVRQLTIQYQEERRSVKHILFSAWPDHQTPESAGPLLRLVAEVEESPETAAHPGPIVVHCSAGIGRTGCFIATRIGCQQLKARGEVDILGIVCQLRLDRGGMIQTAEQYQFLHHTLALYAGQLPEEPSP
Outline: as §1

[2] = system: SHP2/E76K-expressing hematopoietic progenitors; format: cell-based; details: 2 µM for 24 hours, GM-CSF 1 ng/mL, [3H] thymidine
Outline: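 Transduced, EGFP-sorted bone marrow low-density mononuclear cells (empty vector, wild-type SHP2 or SHP2/E76K) were serum- and growth factor-starved for 6 h. They were then cultured in complete medium with GM-CSF 1 ng/mL, with DMSO or 2 µM test compound, for 24 h. Cells were pulsed with [3H]thymidine to measure proliferation. Two independent experiments, cultures in triplicate.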

SHP2 = biological target: T3, SHP2 (Homo sapiens, UniProt Q06124); experiment: PTP-catalyzed pNPP hydrolysis, SHP2; format: biochemical
T3 sequence (Q06124 262-528): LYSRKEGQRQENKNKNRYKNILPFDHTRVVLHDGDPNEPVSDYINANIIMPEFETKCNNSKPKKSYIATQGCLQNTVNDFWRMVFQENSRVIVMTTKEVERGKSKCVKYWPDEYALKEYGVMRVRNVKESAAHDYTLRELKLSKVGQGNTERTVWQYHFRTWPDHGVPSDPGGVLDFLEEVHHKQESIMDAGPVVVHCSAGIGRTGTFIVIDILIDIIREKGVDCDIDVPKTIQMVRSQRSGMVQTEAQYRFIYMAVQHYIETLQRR
Outline: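 The SHP2 catalytic domain (residues 262–528) hydrolysed pNPP at 25 °C, pH 7.0 (50 mM 3,3-dimethylglutarate, 1 mM EDTA, ionic strength 0.15 M). Single-point screening used 10 µM final test compound. IC50 was measured at pNPP = Km by A405 after NaOH quench, fitted to AI/A0 = IC50/(IC50+[I]). For Ki and mode, initial rates at inhibitor 0–3 Ki and pNPP 0.2–5× apparent Km were fitted to kinetic equations.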

human primary T-cell = details: ref Shim et al., 2002; cited from earlier work
PP1 = details: biochemical assays; cited from earlier work
Jurkat T cells [3] = experiment: TCR-mediated ERK1/2 activation in Jurkat T cells; format: cell-based; details: 2 h pretreatment (2 µM), 10 µg/mL anti-CD3

Chain of SHP1 (P29350 whole entry): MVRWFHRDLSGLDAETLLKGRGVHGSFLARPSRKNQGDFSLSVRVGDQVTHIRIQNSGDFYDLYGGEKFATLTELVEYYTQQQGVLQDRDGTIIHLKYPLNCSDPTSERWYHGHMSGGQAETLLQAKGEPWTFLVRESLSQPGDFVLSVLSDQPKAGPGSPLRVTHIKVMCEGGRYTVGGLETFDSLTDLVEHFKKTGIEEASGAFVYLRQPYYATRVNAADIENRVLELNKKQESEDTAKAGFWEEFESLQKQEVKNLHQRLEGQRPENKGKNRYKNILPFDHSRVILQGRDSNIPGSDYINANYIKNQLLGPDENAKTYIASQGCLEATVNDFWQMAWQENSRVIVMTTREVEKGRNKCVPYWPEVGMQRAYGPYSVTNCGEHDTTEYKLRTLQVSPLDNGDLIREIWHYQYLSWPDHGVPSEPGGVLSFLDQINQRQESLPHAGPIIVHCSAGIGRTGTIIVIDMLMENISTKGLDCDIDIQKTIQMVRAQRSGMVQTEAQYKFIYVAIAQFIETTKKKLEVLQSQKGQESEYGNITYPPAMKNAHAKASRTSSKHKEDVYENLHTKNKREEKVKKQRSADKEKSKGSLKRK

In the case of `C=C/C(=C/C(=O)C[C@H](C)C[C@@H](C)CC[C@H](O)[C@H](C)C(=O)C[C@@H](O)[C@H](C)[C@@H](C)OC(=O)C[C@@H](O)C1=C(C)C(=O)OC1=O)CC` [TTN, tautomycetin], the IC50 (SHP1) is reported as 14.6 ± 1.1 µM, the IC50 (PTPα) is reported as over 50 µM and the IC50 (CD45) is reported as over 50 µM. The “effect on TCR-mediated tyrosine phosphorylation” value (Jurkat T cells [1]) was “efficiently attenuated”, the IC50 (HePTP) was over 50 µM and the “effect on proliferation of SHP2/E76K-expressing progenitors” value [2] was “effectively reduced”. For the same compound, the IC50 (SHP2) was 2.9 ± 0.2 µM, the Ki (SHP2) was 1.6 ± 0.1 µM and the “reduction of SHP2 activity” value (SHP2; 10 µM compound, pNPP, pH 7, 25 °C) was 80–90%. The “preference for SHP2 over all PTPs examined” value (SHP2; from IC50 values) was at least 5 fold, the “mode of SHP2 inhibition” value (SHP2; pNPP hydrolysis, 25 °C, pH 7.0) was “competitive inhibitors” and the “concentration inhibiting human primary T-cell tyrosine phosphorylation” value (human primary T-cell) was 1 µg/mL and 1.65 µM. For the same compound, the “inhibition of PP1” value (PP1) was “low nM range” and the “effect on TCR-mediated ERK1/2 activation” value (Jurkat T cells [3]) was “strongly reduced”.
